Screening data as filed in PubChem BioAssay.
core dimer inh: blocks dimerization of HCV core protein. TR-FRET GST/Flag-core106 dimerization, 1536-well. inhibition, % at 5 µM. actives 0.33% (n = 300,000). AID 1899;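 active = inhibition above the mean of all tested compounds plus 3 SD, set per screening campaign, cut at about 45% in these data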
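Assay system – GST-tagged and Flag-tagged HCV core protein residues 1-106 · Quantity – core106 proteins, GST 13.5 nM and Flag 17 nM · Benchmarks – unlabelled core106 and no-GST-core106 wells · Read-out basis – percent inhibition of core106 dimerization signal · Detection – time-resolved FRET, ex 340 nm, em 617 and 671 nm · Schedule – 4 h at 22.5 °C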
eIF4H inh: inhibitors of RNA binding by human eIF4H | Q15056 | eIF4H fluorescence polarization binding assay | inhibition, % at 35 µM | actives 0.94% (n = 290,000) | AID 2012;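 note: calls also rest on retests at 20 µM and on dose response follow-up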
DNA FID counter: counter-screen for HCV NS3 helicase inhibitors: DNA intercalator displacement; DNA fluorescent intercalator displacement, fluorescence; inhibition, % at 7.9 µM; actives 0.17% (n = 290,000); AID 1845; in the data active = inhibition above about 37%;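 note: 0% = vehicle and 100% = reference compound; higher means more ethidium bromide displaced from hairpin DNA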
HCV NS3 hel inh: blocks Hepatitis C virus NS3 helicase unwinding | NS3 helicase DNA unwinding, Cy5 molecular beacon fluorescence | actives 0.56% (n = 290,000) | AID 1800 | inhibition, % at 10.9 µM;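 active = inhibition above the mean of all tested compounds plus 3 SD, set per campaign, cut at about 35% in these data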;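 note: 0% = DMSO wells and 100% = thioflavine S control wells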
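Measured by: Cy5 fluorescence, 0 and 60 min reads / Assay system: NS3 helicase fragment of HCV / Control set: low DMSO, high thioflavine S at 110 µM / Times: 1 h reaction at 25 °C, ATP-initiated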
PABP1 MLLE inh: inhibitors of microRNA-mediated deadenylation, human PABP1 MLLE binding | P11940 | GST-MLLE / FITC-PAM2 fluorescence polarization | inhibition, % at 20 µM | actives 0.36% (n = 360,000) | AID 588489; in the data active = inhibition above about 35%, passing the limit was not always enough;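 note: plate controls were DMSO wells with GST-MLLE for no effect and wells lacking GST-MLLE protein for full effect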
Target sequence (P11940 whole entry, looked up): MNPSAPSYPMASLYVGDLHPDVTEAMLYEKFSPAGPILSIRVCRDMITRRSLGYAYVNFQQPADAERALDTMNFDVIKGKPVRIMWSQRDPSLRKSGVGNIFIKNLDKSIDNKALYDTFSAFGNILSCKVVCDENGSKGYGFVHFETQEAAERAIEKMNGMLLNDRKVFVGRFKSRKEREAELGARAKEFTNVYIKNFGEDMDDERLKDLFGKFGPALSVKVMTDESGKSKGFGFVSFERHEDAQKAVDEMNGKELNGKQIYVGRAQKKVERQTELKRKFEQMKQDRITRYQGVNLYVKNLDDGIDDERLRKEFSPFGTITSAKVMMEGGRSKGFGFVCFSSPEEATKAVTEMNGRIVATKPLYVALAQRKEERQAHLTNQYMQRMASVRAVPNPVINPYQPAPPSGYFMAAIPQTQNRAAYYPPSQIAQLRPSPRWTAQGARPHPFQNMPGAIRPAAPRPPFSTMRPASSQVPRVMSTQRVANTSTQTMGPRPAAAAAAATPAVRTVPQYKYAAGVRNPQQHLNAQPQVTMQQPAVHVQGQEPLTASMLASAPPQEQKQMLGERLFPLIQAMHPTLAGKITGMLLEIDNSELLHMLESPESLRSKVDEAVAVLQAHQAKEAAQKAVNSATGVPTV
PABP polyA inh: PABP-poly(A) binding inhibition. AID 2014. actives 1% (n = 290,000). inhibition, % at 35 µM. P11940. PABP-poly(A) RNA binding, fluorescence polarization;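 note: calls also rest on retests at 20 µM and on dose response follow-up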
An asterisk follows results filed as active; ? = inconclusive; . = not tested or not shown; + = active, no number. Hits are enriched below; roughly 2% of the tested compounds scored in any of these assays. Unless noted, the rule behind the calls is not given here.

SMILES	core dimer inh	eIF4H inh	DNA FID counter	HCV NS3 hel inh	PABP1 MLLE inh	PABP polyA inh
CC(C)(C)c1ccc(Oc2coc3cc(OCC(=O)O)ccc3c2=O)cc1	6	-2	-18	15	4	13
Cc1ccccc1C1C(C#N)=C2N=C(N)c3c(sc4c3CCCCC4)N2C2=C1C(=O)CC(C)(C)C2 (stereo unspecified)	22	114*	-20	9	13	87
OC1(c2ccc(Br)cc2)CN(c2ccccc2)C2=[N+]1CCS2 (stereo unspecified)	0	-6	-2	1	37*	7
CCOc1cc(/C=N/Nc2nc(Nc3ccccc3)nc(N3CCCCC3)n2)ccc1OCC(=O)O	29	2	-1	15	7	?
N#CC(=C=[N-])c1nc2ccccc2nc1-[n+]1ccccc1	-6	3	-2	-2	6	10
CC1(C(O)(C#CC[N+]2(C)CCCCC2)c2ccccc2)CCCC1 (stereo unspecified)	-1	7	15	-6	-123	70*
Cc1ccc2nc(NC(=O)c3ccc4ncsc4c3)sc2c1	4	-3	-3	0	6	3
COc1cccc(/C=C/C(=O)c2ccc(NC3=NCCCS3)cc2)c1	1	+	21	-50	-10	73*
CCN(CC(=O)Nc1ccc(OC)cc1)CC(=O)Nc1cccc(S(=O)(=O)N2CCOCC2)c1	.	.	.	.	-5	.
CCOC(=O)C1=CCN(S(=O)(=O)c2ccc(C)cc2)C1c1ccc(Cl)c(Cl)c1 (stereo unspecified)	.	.	.	.	11	.
O=C(CN1C(=O)/C(=C\c2ccco2)SC1=S)Nc1ccc(O)cc1C(=O)O	0	79*	17	31	-12	117*
Cc1[nH]nc2c(=S)[nH]c(=O)[nH]c12	.	.	.	.	40*	.
COc1ccc(Cn2c3nc4ccccc4nc3c3c(=O)n(Cc4ccco4)c(C)nc32)cc1	.	54*	.	.	.	36*
C#CCOCCOCCOCCNc1nc(N2CCN(C(=O)[C@H](Cc3ccc(O)cc3)n3cc([C@@H](N)C(C)CC)nn3)CC2)nc(N2CCN(C(=O)[C@H](CCCCN)n3cc([C@@H](N)CC(C)C)nn3)CC2)n1 (stereo partly specified)	-20	46	43*	-77	.	41
CN1c2ccccc2C(O)=C(C(=O)Nc2ccccc2)S1(=O)=O	3	20	5	2	14	30
O=C(N/N=C/c1ccc([N+](=O)[O-])o1)c1cc(-c2ccc(-c3ccccc3)cc2)nc2ccccc12	67*	58	-13	-8	-10	-6
Cc1cc(C)cc(Nc2ccc(C(=O)O)cc2N)c1	-14	54*	-12	30	13	+
O=C(COC(=O)Cc1c(F)cccc1Cl)NCc1ccc2c(c1)OCO2	.	.	.	.	5	.
O=C(O)CN1C(=O)/C(=C\c2ccc(OC(=O)c3ccco3)cc2)SC1=S	-3	-7	-21	3	-28	-10
Cc1cccc2nc(CNC(=O)C3CCC(=O)N(Cc4ccccc4F)C3)cn12 (stereo unspecified)	-1	-14	-11	2	4	-8
O=S(=O)(c1cccc2cccnc12)N1CCCCC1	-7	-3	-11	8	9	6
CCCCn1c(N)c(N(CC(C)C)C(=O)c2ccco2)c(=O)[nH]c1=O	0	.	.	.	-23	.
O=C(O)CCC(=O)N1N=C(c2ccco2)CC1c1cccs1 (stereo unspecified)	-6	76*	-6	4	13	+
Cc1ccc(S(=O)(=O)N2[C@@H](c3ccc(Br)cc3)C(C(=O)O)=CC[C@H]2c2ccc3c(c2)OCO3)cc1	.	.	.	.	12	.
C/C=C(\C)C(=O)NCCN1C2=NC[C@H](C(C)C)N2C[C@@H]1Cc1ccc(OC)cc1	1	48	10	-19	11	52*
SMILES	core dimer inh	eIF4H inh	DNA FID counter	HCV NS3 hel inh	PABP1 MLLE inh	PABP polyA inh
CCOC(=O)c1ccc(NC(=O)CSc2nc(C)cc(=O)[nH]2)cc1	63*	81*	-4	17	-7	18*
CCc1ccc(/C=C2\SC(=S)N(CCCC(=O)Nc3cc(C)on3)C2=O)cc1	.	.	.	.	-6	.
COCCCN1C(=O)C(CC(=O)NCCCCc2ccccc2)CC(C(=O)N(C(C)C)C(C)C)=C1C (stereo unspecified)	.	.	.	.	7	.
CCN(CC)c1ccc(NC(=O)CCS(=O)(=O)c2ccc(Br)cc2)c(C)c1	-13	93*	-28	30	-10	42*
O=[N+]([O-])c1c(Nc2cccc(O)c2)cc(Cl)c2nonc12	26	-5	10	-30	33	2
Cc1cc(C)c2c(CN3CCCC3)cc(=O)oc2c1	.	.	.	.	-2	.
CCOc1cc(-c2ccc(N)c(OCC)c2)ccc1N	-17	?	-1	-9	86	104*
